# Measured values of several laboratories.
# Lines come from different studies, so protocols differ.
# Target: 3',5'-cyclic-AMP phosphodiesterase 4B (PDE4B, Homo sapiens, UniProt Q07343)
# Observed: enzyme activity
# Mode: inhibitor
Compound,assay,endpoint,value
COc1ccc(C2=NN(C3CCCCCC3)C(=O)C3CC=CCC23)cc1-c1ccc(C(=O)N2CCC[C@@H]2C(N)=O)cc1 (mixture of isomers),,Ki,6.31 µM
CCn1c(-c2nc3ccc(C(=O)N4CCCC(N)C4)cc3n2C)cc2ccccc21 (centres unmarked),,IC50,25.1 µM
CC(C)CC(=O)c1ccc(OC(F)F)c(O[C@@H]2CCOC2)c1,radiometric,IC50,0.089 µM
COc1ccc(C2=NN(C3CCCCCC3)C(=O)C3CC=CCC23)cc1-c1ccc(C(=O)N2CC[C@@H](O)C2)cc1 (mixture of isomers),,Ki,2 µM
CN1C(=O)c2c(nn(Cc3ccc(-c4cccc(F)n4)cc3)c2Nc2ccccc2)N2C1=N[C@@H]1CCC[C@@H]12,,IC50,> 0.1 µM
CSc1ccc(/C=C2/C(C)=C(CC(=O)O)c3cc(F)ccc32)cc1,,IC50,> 100 µM
CCn1c(-c2nc3cc(C(=O)N4CCC[C@@H](N)C4)cc(OC)c3n2C)cc2cccnc21,,IC50,6.31 µM
COc1ccc([C@@H]2CN(C(=O)[C@@H](O)CO)C[C@@]2(C)[C@@H](C)O)cc1OC1CN(c2ccc(C)cn2)C1,,IC50,9e-05 µM
